One block for each compound: values may come before it.
How the values were obtained:
[1] = Permeability from basolateral to apical side in human Caco2 cells; type: ADME, cell-based; conditions: Caco-2, read-out: permeability
[2] = AUC in rat; type: ADME; conditions: in vivo
How it was run: (§1)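 Rat PK after iv and po dosing; both routes given in vehicle 70% PG, 20% water, 10% ethanol; compounds dosed either in cassette or discrete format.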

[3] = Volume of distribution at steady state in rat at 0.79 mg/kg, iv or 1.58 mg/kg, po; type: ADME, organism-based; conditions: in vivo, read-out: Vdss; how it was run: as §1
[4] = Oral bioavailability in rat at 1.58 mg/kg; type: ADME, organism-based; conditions: in vivo; how it was run: as §1
[5] = Half life in rat at 0.79 mg/kg, iv or 1.58 mg/kg, po; type: ADME, organism-based; conditions: in vivo; how it was run: as §1
[6] = Half life in human liver microsomes; type: ADME, Microsome
[7] = Clearance in rat at 0.79 mg/kg, iv or 1.58 mg/kg, po; type: ADME, organism-based; conditions: in vivo; how it was run: as §1
[8] = Permeability from apical to basolateral side in human Caco2 cells; type: ADME, cell-based; conditions: Caco-2, read-out: permeability
[9] = Half life in rat liver microsomes; type: ADME, Microsome
Coagulation factor XI = Coagulation factor XI (Homo sapiens, UniProt P03951); test: Inhibition of activated coagulation factor 11 (unknown origin) assessed as inhibitory constant
Sequence of Coagulation factor XI (P03951 19-387 limits assumed): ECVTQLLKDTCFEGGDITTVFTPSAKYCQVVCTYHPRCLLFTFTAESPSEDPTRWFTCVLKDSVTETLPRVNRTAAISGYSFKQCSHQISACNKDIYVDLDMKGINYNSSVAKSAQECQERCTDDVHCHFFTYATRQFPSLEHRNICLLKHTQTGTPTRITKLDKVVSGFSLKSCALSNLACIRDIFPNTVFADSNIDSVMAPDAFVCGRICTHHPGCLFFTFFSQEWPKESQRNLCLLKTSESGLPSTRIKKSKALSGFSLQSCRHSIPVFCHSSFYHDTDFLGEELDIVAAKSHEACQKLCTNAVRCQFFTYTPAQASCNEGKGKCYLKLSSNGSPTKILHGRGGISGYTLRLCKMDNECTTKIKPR
Sequence of Coagulation factor XI (P03951 388-625 limits assumed): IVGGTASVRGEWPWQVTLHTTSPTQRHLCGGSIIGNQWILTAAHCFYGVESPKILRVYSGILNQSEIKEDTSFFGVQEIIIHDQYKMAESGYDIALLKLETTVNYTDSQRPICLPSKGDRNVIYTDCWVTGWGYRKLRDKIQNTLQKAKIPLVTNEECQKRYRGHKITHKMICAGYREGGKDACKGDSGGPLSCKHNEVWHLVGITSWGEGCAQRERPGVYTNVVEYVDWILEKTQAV

[10] = Oral bioavailability in rat at 1.04 mg/kg; type: ADME, organism-based; conditions: in vivo; how it was run: as §1
[11] = Half life in rat at […], iv or 1.04 mg/kg, po; type: ADME, organism-based; conditions: in vivo
[12] = Volume of distribution at steady state in rat at […], iv or 1.04 mg/kg, po; type: ADME, organism-based; conditions: in vivo, read-out: Vdss
[13] = Clearance in rat at […], iv or 1.04 mg/kg, po; type: ADME, organism-based; conditions: in vivo
Trypsin = Trypsin (Homo sapiens, UniProt P07477+P07478+P35030); test: Inhibition of human trypsin; type: protein assay
[14] = Volume of distribution at steady state in rat at 0.63 mg/kg, iv or 1.27 mg/kg, po; type: ADME, organism-based; conditions: in vivo, read-out: Vdss; how it was run: as §1
[15] = Half life in rat at 0.63 mg/kg, iv or 1.27 mg/kg, po; type: ADME, organism-based; conditions: in vivo
How it was run: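 Rat pharmacokinetics with iv and oral dosing; the vehicle for both routes was 70% PG, 20% water and 10% ethanol. Half-life was derived from the plasma profile.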

Coagulation factor IX = Coagulation factor IX (Homo sapiens, UniProt P00740); test: Inhibition of activated human coagulation factor 9
Sequence of Coagulation factor IX (P00740 47-191 limits assumed): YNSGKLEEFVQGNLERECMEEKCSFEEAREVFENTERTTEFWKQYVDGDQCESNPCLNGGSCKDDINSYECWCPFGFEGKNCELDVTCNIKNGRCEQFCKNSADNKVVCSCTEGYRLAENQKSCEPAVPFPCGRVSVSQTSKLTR
Sequence of Coagulation factor IX (P00740 227-461 limits assumed): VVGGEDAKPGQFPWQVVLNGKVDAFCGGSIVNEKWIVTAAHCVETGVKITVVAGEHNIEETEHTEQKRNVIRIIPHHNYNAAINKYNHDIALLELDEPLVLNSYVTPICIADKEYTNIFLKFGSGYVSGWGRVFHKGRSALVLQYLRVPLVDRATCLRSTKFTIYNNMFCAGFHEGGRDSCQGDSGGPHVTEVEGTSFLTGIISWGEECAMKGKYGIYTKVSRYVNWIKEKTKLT

[16] = Clearance in rat at 0.63 mg/kg, iv or 1.27 mg/kg, po; type: ADME, organism-based; conditions: in vivo; how it was run: as §1
Coagulation factor X = Coagulation factor X (Homo sapiens, UniProt P00742); test: Inhibition of activated human coagulation factor 10
Sequence of Coagulation factor X (P00742 41-179 limits assumed): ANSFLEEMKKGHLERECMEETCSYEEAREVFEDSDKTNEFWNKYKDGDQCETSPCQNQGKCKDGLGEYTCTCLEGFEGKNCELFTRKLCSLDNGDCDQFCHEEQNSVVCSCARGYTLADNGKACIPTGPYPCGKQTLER
Sequence of Coagulation factor X (P00742 235-488 limits assumed): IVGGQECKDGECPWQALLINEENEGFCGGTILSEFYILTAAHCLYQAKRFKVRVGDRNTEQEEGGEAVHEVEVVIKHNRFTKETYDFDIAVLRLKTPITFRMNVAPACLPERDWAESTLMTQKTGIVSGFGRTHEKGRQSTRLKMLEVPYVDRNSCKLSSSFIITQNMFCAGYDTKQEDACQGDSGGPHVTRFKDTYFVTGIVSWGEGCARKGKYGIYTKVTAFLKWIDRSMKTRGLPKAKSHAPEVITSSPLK

Plasminogen = Plasminogen (Homo sapiens, UniProt P00747); test: Inhibition of human plasmin
Sequence of Plasminogen (P00747 97-580 limits assumed): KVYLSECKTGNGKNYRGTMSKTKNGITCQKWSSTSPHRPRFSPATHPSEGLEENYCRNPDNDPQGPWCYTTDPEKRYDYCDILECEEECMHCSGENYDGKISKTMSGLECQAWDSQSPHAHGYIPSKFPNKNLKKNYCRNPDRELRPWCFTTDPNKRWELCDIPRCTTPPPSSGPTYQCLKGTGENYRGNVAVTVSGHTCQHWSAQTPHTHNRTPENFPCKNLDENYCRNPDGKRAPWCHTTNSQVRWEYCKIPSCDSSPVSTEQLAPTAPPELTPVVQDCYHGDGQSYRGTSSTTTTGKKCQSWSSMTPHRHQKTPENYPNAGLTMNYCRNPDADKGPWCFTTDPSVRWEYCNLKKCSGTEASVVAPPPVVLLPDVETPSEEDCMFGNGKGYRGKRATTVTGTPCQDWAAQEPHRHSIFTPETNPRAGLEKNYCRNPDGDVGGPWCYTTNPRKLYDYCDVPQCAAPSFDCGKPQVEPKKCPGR
Sequence of Plasminogen (P00747 581-810 limits assumed): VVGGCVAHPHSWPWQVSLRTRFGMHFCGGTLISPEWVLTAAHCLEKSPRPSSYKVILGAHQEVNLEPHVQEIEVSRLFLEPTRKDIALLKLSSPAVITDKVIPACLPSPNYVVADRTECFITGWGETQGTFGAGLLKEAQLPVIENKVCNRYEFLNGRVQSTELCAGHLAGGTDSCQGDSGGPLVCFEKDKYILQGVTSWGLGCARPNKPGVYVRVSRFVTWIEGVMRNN

[17] = Oral bioavailability in rat at 1.27 mg/kg; type: ADME, organism-based; conditions: in vivo; how it was run: as §1
[18] = target: Tissue-type plasminogen activator (Homo sapiens, UniProt P00750); test: Inhibition of human TPA
Sequence of Tissue-type plasminogen activator (P00750 whole entry): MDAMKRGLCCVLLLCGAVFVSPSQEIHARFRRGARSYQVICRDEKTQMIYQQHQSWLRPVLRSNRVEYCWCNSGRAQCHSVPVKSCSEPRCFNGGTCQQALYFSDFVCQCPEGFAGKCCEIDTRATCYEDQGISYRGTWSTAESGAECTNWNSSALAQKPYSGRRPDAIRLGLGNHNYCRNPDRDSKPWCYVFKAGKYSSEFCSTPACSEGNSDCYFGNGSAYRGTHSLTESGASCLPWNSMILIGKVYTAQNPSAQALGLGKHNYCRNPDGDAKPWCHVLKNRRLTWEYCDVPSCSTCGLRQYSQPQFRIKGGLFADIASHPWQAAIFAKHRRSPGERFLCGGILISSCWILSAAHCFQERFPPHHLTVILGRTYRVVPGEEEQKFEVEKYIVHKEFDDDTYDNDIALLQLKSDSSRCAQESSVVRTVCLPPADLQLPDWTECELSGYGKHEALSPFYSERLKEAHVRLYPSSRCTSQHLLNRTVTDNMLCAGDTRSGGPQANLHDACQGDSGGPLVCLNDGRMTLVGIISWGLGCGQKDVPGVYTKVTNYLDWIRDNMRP

Coagulation factor VII = target: T1, Coagulation factor VII (Homo sapiens, UniProt P08709); test: Inhibition of activated human coagulation factor 7
T1 sequence (P08709 whole entry): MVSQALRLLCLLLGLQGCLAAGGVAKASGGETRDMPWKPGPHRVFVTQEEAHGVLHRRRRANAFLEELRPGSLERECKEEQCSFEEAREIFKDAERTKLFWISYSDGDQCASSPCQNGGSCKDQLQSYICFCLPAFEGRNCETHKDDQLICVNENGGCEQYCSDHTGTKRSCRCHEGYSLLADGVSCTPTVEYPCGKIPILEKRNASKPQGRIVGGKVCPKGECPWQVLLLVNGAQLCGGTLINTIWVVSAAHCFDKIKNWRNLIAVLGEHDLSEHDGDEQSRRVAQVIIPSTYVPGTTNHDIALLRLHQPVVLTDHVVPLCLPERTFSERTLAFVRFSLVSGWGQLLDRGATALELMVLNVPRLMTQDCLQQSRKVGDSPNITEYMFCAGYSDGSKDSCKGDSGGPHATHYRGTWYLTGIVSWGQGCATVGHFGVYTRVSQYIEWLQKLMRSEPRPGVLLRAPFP

[19] = target: Urokinase-type plasminogen activator (Homo sapiens, UniProt P00749); test: Inhibition of human urokinase
[20] = target: Vitamin K-dependent protein C (Homo sapiens, UniProt P04070); test: Inhibition of human activated protein C
Sequence of Vitamin K-dependent protein C (P04070 43-197 limits assumed): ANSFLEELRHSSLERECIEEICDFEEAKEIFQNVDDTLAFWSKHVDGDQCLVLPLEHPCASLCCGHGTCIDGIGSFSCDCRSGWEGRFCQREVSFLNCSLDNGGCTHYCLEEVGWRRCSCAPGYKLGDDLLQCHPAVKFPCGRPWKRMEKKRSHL
Sequence of Vitamin K-dependent protein C (P04070 212-461 limits assumed): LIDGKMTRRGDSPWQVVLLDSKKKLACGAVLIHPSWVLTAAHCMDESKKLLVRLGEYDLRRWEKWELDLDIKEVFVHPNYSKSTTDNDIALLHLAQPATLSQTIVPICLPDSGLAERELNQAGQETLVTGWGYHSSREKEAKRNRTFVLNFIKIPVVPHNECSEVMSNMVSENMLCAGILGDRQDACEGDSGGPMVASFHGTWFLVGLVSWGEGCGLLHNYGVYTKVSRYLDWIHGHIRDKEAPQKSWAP

Coagulation factor XII = target: T2, Coagulation factor XII (Homo sapiens, UniProt P00748); test: Inhibition of activated human coagulation factor 12
T2 sequence (P00748 whole entry): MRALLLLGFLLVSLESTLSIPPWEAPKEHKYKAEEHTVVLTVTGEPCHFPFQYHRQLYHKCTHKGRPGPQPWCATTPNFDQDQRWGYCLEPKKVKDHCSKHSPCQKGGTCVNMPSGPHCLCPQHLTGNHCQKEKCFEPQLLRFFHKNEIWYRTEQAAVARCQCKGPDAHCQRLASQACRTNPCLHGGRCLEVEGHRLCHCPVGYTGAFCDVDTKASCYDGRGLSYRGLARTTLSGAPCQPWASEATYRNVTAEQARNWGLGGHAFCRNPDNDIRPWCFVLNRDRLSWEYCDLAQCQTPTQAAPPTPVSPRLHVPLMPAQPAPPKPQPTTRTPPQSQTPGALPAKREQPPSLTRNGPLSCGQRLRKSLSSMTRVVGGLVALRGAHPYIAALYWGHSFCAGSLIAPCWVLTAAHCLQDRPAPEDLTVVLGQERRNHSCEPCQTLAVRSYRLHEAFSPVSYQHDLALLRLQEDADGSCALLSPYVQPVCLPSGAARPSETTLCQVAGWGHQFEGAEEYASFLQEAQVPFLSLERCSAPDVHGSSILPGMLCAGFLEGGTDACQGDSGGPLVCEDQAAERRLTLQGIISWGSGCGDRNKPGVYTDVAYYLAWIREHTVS

Prothrombin = Prothrombin (Homo sapiens, UniProt P00734); test: Inhibition of human thrombin
[21] = Half life in rat at 0.68 mg/kg, iv or 1.36 mg/kg, po; type: ADME, organism-based; conditions: in vivo; how it was run: as §1
[22] = Oral bioavailability in rat at 1.36 mg/kg; type: ADME, organism-based; conditions: in vivo; how it was run: as §1
[23] = Clearance in rat at 0.68 mg/kg, iv or 1.36 mg/kg, po; type: ADME, organism-based; conditions: in vivo; how it was run: as §1
[24] = Volume of distribution at steady state in rat at 0.68 mg/kg, iv or 1.36 mg/kg, po; type: ADME, organism-based; conditions: in vivo, read-out: Vdss; how it was run: as §1

Compound: COC(=O)Nc1ccc2c(c1)NC(=O)CC/C=C/C[C@H](NC(=O)/C=C/c1cc(Cl)ccc1-n1cnnn1)c1nc-2c[nH]1
Papp B→A [1]: 5.8 ×10⁻⁶ cm/s
AUC [2]: 0.011 µM·h
Vd [3]: 0.7 L/kg
bioavailability [4]: 0.8%
half-life [5]: 42 min
half-life [6]: 41 min
clearance [7]: 28 mL/min/kg
Papp A→B [8]: < 1.5 ×10⁻⁶ cm/s
half-life [9]: 39 min

Compound: COC(=O)Nc1ccc2c(c1)NC(=O)CC/C=C/C[C@H](N1CC[C@H](c3c(F)ccc(Cl)c3F)CC1=O)c1nc-2c[nH]1
half-life [6]: 9 min
half-life [9]: 7 min

Compound: COC(=O)Nc1ccc2c(c1)NC(=O)CC/C=C/C[C@H](N1CCC(c3cccc(Cl)c3)NC1=O)c1nc-2c[nH]1 (some centres not stated)
half-life [6]: 35 min
half-life [9]: 18 min

Compound: COC(=O)Nc1ccc2c(c1)NC(=O)CC/C=C/C[C@H](N1CC[C@H](c3c(F)ccc(Cl)c3F)OC1=O)c1nc-2c(Cl)[nH]1
half-life [6]: 9 min
half-life [9]: 22 min

Compound: COC(=O)Nc1ccc2c(c1)NC(=O)CC/C=C/C[C@H](N1CC[C@H](c3c(F)ccc(Cl)c3F)OC1=O)c1nc-2c[nH]1
half-life [6]: 8 min
half-life [9]: 15 min

Compound: COC(=O)Nc1ccc2c(c1)NC(=O)CC/C=C/C[C@H](N1CC[C@H](c3cccc(Cl)c3)OC1=O)c1nc-2c[nH]1
half-life [21]: 48 min
bioavailability [22]: 59%
AUC [2]: 0.523 µM·h
clearance [23]: 40 mL/min/kg
Vd [24]: 1.3 L/kg

Compound: COC(=O)Nc1ccc2c(c1)NC(=O)CC/C=C/C[C@H](N1CCC(c3c(F)ccc(Cl)c3F)NC1=O)c1nc-2c[nH]1 (some centres not stated)
half-life [6]: 41 min
half-life [9]: 26 min

Compound: COC(=O)Nc1ccc2c(c1)NC(=O)CC/C=C/C[C@H](N1CCN(c3cccc(Cl)c3)CC1=O)c1nc-2c[nH]1
half-life [6]: 15 min

Compound: [2H][C@]1(c2c(F)ccc(Cl)c2F)CCN([C@H]2C/C=C/CCC(=O)Nc3cc(NC(=O)OC)ccc3-c3nc2[nH]c3Cl)C(=O)O1
half-life [6]: 16 min
half-life [9]: 31 min

Compound: COC(=O)Nc1ccc2c(c1)NC(=O)CC/C=C/C[C@H](N1CC[C@H](c3cc(Cl)ccc3C(F)(F)F)OC1=O)c1nc-2c(Cl)[nH]1
half-life [6]: 18 min
half-life [9]: 49 min

Compound: COC(=O)Nc1ccc2c(c1)NC(=O)CC/C=C/C[C@H](N1CC[C@H](c3cc(Cl)ccc3F)OC1=O)c1nc-2c(Cl)[nH]1
half-life [6]: 5 min
half-life [9]: 18 min

More lines, now with the values ahead:

Ki (Coagulation factor XI): 0.422 µM
Compound: COC(=O)Nc1ccc(-c2nc([C@H](Cc3ccccc3)NC(=O)NCc3cccc(Cl)c3)[nH]c2Cl)cc1

Ki (Coagulation factor XI): 0.175 µM
Compound: COC(=O)Nc1ccc(-c2nc([C@H](Cc3ccccc3)N3CCC(c4cccc(Cl)c4)NC3=O)[nH]c2Cl)cc1 (some centres not stated)

bioavailability [10]: 2%
Papp B→A [1]: 32.4 ×10⁻⁶ cm/s
AUC [2]: 0.027 µM·h
half-life [11]: 84 min
Vd [12]: 3.2 L/kg
clearance [13]: 44 mL/min/kg
half-life [6]: 32 min
Papp A→B [8]: < 1.5 ×10⁻⁶ cm/s
half-life [9]: 45 min
Compound: COC(=O)Nc1ccc2c(c1)NC(=O)CC/C=C/C[C@H](NC(=O)/C=C/c1cccc(Cl)c1)c1nc-2c[nH]1

Ki (Coagulation factor XI): 0.372 µM
Compound: COC(=O)Nc1ccc(-c2c[nH]c([C@@H]3[C@@H](c4ccccc4)CCN3C(=O)/C=C/c3cc(Cl)ccc3-n3cnnn3)n2)cc1

Ki (Coagulation factor XI): 0.189 µM
Compound: COC(=O)Nc1ccc(-c2nc([C@H](Cc3ccccc3)N(C)C(=O)/C=C/c3cc(Cl)ccc3-n3cnnn3)[nH]c2Cl)cc1

Ki (Trypsin): > 6.26 µM
Papp B→A [1]: 30.9 ×10⁻⁶ cm/s
Vd [14]: 4.6 L/kg
half-life [15]: 30 min
AUC [2]: 0.031 µM·h
Ki (Coagulation factor IX): > 27.1 µM
clearance [16]: 188 mL/min/kg
Ki (Coagulation factor X): > 9 µM
Ki (Plasminogen): > 15.2 µM
bioavailability [17]: 15%
Ki [18]: > 6.15 µM
Ki (Coagulation factor VII): 4.85 µM
Ki [19]: > 15.1 µM
Ki [20]: > 7.16 µM
Ki (Coagulation factor XII): > 3.05 µM
half-life [6]: 6 min
Ki (Prothrombin): > 13.3 µM
Papp A→B [8]: 4.6 ×10⁻⁶ cm/s
half-life [9]: 5 min
Compound: COC(=O)Nc1ccc2c(c1)NC(=O)CC/C=C/C[C@H](N1CC[C@H](c3cccc(Cl)c3)CC1=O)c1nc-2c[nH]1

Ki (Coagulation factor XI): 0.871 µM
Compound: COC(=O)Nc1ccc(-c2nc([C@H](Cc3ccccc3)NC(=O)CCc3cccc(Cl)c3)[nH]c2Cl)cc1

Ki (Coagulation factor XI): > 13.3 µM
Compound: COC(=O)Nc1ccc(-c2cn3c(n2)C(Cc2ccccc2)N(C(=O)/C=C/c2cc(Cl)ccc2-n2cnnn2)CCC3)cc1 (configuration not stated)

half-life [6]: 11 min
half-life [9]: 14 min
Compound: COC(=O)Nc1ccc2c(c1)NC(=O)CC/C=C/C[C@H](N1CC[C@H](c3cccc(Cl)c3)OC1=O)c1nc-2c(Cl)[nH]1

— ChEMBL document CHEMBL4396948, “Structure based design of macrocyclic factor XIa inhibitors: Discovery of cyclic P1 linker moieties with improved oral bioavailability” (Bioorg Med Chem Lett, 2019)
